Measurements published in ChEMBL document CHEMBL1154719, “Click chemistry: studies on the synthesis of novel fluorous tagged triazol-4-yl substituted quinazoline derivatives and their biological evaluation--theoretical and experimental validation” (2010).
In brackets after ≈: the same amount, converted by molar mass.

Assays:
Assay type in all cases: functional
[1] = tested on: Staphylococcus aureus; assay: Antibacterial activity against Staphylococcus aureus MTCC 96 by broth dilution method
How it was run: (§1)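 MIC by broth dilution in nutrient broth. Test bacteria were kept on nutrient agar slants and subcultured in Petri dishes before testing.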

[2] = tested on: Aspergillus flavus; assay: Antifungal activity against Aspergillus flavus MTCC 277 at 100 ug/ml after 48 hrs by agar cup diffusion method; conditions: MTCC 277, 48 h, read-out: DIZ
How it was run: (§2)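 Agar cup diffusion on autoclaved potato dextrose agar plates. Each plate was spread with 0.5 ml of a week-old culture, and test solutions at 30 and 100 per ml were added to cups. Plates were held at 28 °C for 48 h, and inhibition zone diameters were read in mm. Acetone served as the solvent control and amphotericin-B as the reference.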

[3] = tested on: Candida albicans; assay: Antifungal activity against Candida albicans MTCC 227 at 100 ug/ml after 48 hrs by agar cup diffusion method; conditions: MTCC 227, 48 h, read-out: DIZ; how it was run: as §2
[4] = tested on: Aspergillus niger; assay: Antifungal activity against Aspergillus niger MTCC 1344 at 30 ug/ml after 48 hrs by agar cup diffusion method; conditions: MTCC 1344, 48 h, read-out: DIZ; how it was run: as §2
[5] = tested on: Pseudomonas aeruginosa; assay: Antibacterial activity against Pseudomonas aeruginosa MTCC 741 by broth dilution method; how it was run: as §1
[6] = tested on: Escherichia coli; assay: Antibacterial activity against Escherichia coli MTCC 443 by broth dilution method; how it was run: as §1
[7] = tested on: Bacillus subtilis; assay: Antibacterial activity against Bacillus subtilis MTCC 441 by broth dilution method; how it was run: as §1
[8] = tested on: Staphylococcus epidermidis; assay: Antibacterial activity against Staphylococcus epidermidis MTCC 435 by broth dilution method; how it was run: as §1
[9] = tested on: Candida albicans; assay: Antifungal activity against Candida albicans MTCC 227 at 30 ug/ml after 48 hrs by agar cup diffusion method; conditions: MTCC 227, 48 h, read-out: DIZ; how it was run: as §2
[10] = tested on: Aspergillus niger; assay: Antifungal activity against Aspergillus niger MTCC 1344 at 100 ug/ml after 48 hrs by agar cup diffusion method; conditions: MTCC 1344, 48 h, read-out: DIZ; how it was run: as §2
[11] = tested on: Saccharomyces cerevisiae; assay: Antifungal activity against Saccharomyces cerevisiae MTCC 36 at 100 ug/ml after 48 hrs by agar cup diffusion method; conditions: MTCC 36, 48 h, read-out: DIZ; how it was run: as §2
[12] = tested on: Rhizopus arrhizus; assay: Antifungal activity against Rhizopus oryzae MTCC 262 at 100 ug/ml after 48 hrs by agar cup diffusion method; conditions: MTCC 262, 48 h, read-out: DIZ; how it was run: as §2
[13] = tested on: Diutina rugosa; assay: Antifungal activity against Candida rugosa NCIM 3462 at 100 ug/ml after 48 hrs by agar cup diffusion method; conditions: NCIM 3462, 48 h, read-out: DIZ; how it was run: as §2
[14] = tested on: Aspergillus flavus; assay: Antifungal activity against Aspergillus flavus MTCC 277 at 30 ug/ml after 48 hrs by agar cup diffusion method; conditions: MTCC 277, 48 h, read-out: DIZ; how it was run: as §2
[15] = tested on: Saccharomyces cerevisiae; assay: Antifungal activity against Saccharomyces cerevisiae MTCC 36 at 30 ug/ml after 48 hrs by agar cup diffusion method; conditions: MTCC 36, 48 h, read-out: DIZ; how it was run: as §2
[16] = tested on: Diutina rugosa; assay: Antifungal activity against Candida rugosa NCIM 3462 at 30 ug/ml after 48 hrs by agar cup diffusion method; conditions: NCIM 3462, 48 h, read-out: DIZ; how it was run: as §2
[17] = tested on: Rhizopus arrhizus; assay: Antifungal activity against Rhizopus oryzae MTCC 262 at 30 ug/ml after 48 hrs by agar cup diffusion method; conditions: MTCC 262, 48 h, read-out: DIZ; how it was run: as §2

Row | Compound | MIC [1] [µg/mL] | MIC [5] [µg/mL] | MIC [6] [µg/mL] | MIC [7] [µg/mL] | MIC [8] [µg/mL] | zone of inhibition at 100 µg/mL [2] [mm] | zone of inhibition at 100 µg/mL [3] [mm] | zone of inhibition at 30 µg/mL [4] [mm] | zone of inhibition at 30 µg/mL [9] [mm] | zone of inhibition at 100 µg/mL [10] [mm] | zone of inhibition at 100 µg/mL [11] [mm] | zone of inhibition at 100 µg/mL [12] [mm] | zone of inhibition at 100 µg/mL [13] [mm] | zone of inhibition at 30 µg/mL [14] [mm] | zone of inhibition at 30 µg/mL [15] [mm] | zone of inhibition at 30 µg/mL [16] [mm] | zone of inhibition at 30 µg/mL [17] [mm]
1 | O=c1c2ccccc2nc(-c2ccccc2)n1Cc1cn(CCC(F)(F)C(F)(F)C(F)(F)C(F)(F)C(F)(F)C(F)(F)F)nn1 | 150 (≈ 231 µM) | 37.5 (≈ 57.7 µM) | 75 (≈ 115 µM) | 150 (≈ 231 µM) | 150 (≈ 231 µM) | 12 | 12 | 9 | 9 | 12 | 12 | 10 | 10 | 8 | 8 |  | 
2 | O=c1c2ccccc2nc(-c2c(F)cccc2F)n1Cc1cn(CCC(F)(F)C(F)(F)C(F)(F)C(F)(F)C(F)(F)C(F)(F)F)nn1 | 150 (≈ 219 µM) | 150 (≈ 219 µM) | 150 (≈ 219 µM) | 150 (≈ 219 µM) | 150 (≈ 219 µM) |  | 10 | 7 | 7 | 10 |  |  |  |  |  |  | 
3 | O=c1c2ccccc2nc(-c2c(F)cccc2F)n1Cc1cn(CCC(F)(F)C(F)(F)C(F)(F)C(F)(F)C(F)(F)C(F)(F)C(F)(F)C(F)(F)F)nn1 | 150 (≈ 191 µM) | 75 (≈ 95.5 µM) | 75 (≈ 95.5 µM) | 150 (≈ 191 µM) | 150 (≈ 191 µM) | 9 | 10 | 7 | 7 | 10 | 9 | 9 | 9 |  |  |  | 
4 | O=c1c2ccccc2nc(C(F)(F)F)n1Cc1cn(CCC(F)(F)C(F)(F)C(F)(F)C(F)(F)C(F)(F)C(F)(F)F)nn1 | 150 (≈ 234 µM) | 75 (≈ 117 µM) | 75 (≈ 117 µM) | 150 (≈ 234 µM) | 150 (≈ 234 µM) | 12 | 9 |  |  | 9 | 12 | 13 | 13 | 9 | 9 | 8 | 8
5 | FC(F)(F)C(F)(F)C(F)(F)C(F)(F)C(F)(F)C(F)(F)C(F)(F)C(F)(F)CCn1cc(COc2nc(-c3ccccc3)nc3ccccc23)nn1 | 150 (≈ 200 µM) | 75 (≈ 100 µM) | 150 (≈ 200 µM) | 150 (≈ 200 µM) | 150 (≈ 200 µM) | 10 | 10 | 7 | 7 | 10 | 10 | 10 | 10 | 7 | 7 |  | 

The remaining molecules from weak to strong by MIC [1], led by results:

Row | MIC [1] [µg/mL] | MIC [5] [µg/mL] | MIC [6] [µg/mL] | MIC [7] [µg/mL] | MIC [8] [µg/mL] | Compound | zone of inhibition at 100 µg/mL [2] [mm] | zone of inhibition at 100 µg/mL [3] [mm] | zone of inhibition at 30 µg/mL [4] [mm] | zone of inhibition at 30 µg/mL [9] [mm] | zone of inhibition at 100 µg/mL [10] [mm] | zone of inhibition at 100 µg/mL [11] [mm] | zone of inhibition at 100 µg/mL [12] [mm] | zone of inhibition at 100 µg/mL [13] [mm] | zone of inhibition at 30 µg/mL [14] [mm] | zone of inhibition at 30 µg/mL [15] [mm] | zone of inhibition at 30 µg/mL [16] [mm] | zone of inhibition at 30 µg/mL [17] [mm]
6 | 150 (≈ 202 µM) | 150 (≈ 202 µM) | 150 (≈ 202 µM) | 150 (≈ 202 µM) | 150 (≈ 202 µM) | FC(F)(F)c1nc(OCc2cn(CCC(F)(F)C(F)(F)C(F)(F)C(F)(F)C(F)(F)C(F)(F)C(F)(F)C(F)(F)F)nn2)c2ccccc2n1 |  | 9 |  |  | 9 |  |  |  |  |  |  | 
7 | 75 (≈ 115 µM) | 75 (≈ 115 µM) | 75 (≈ 115 µM) | 150 (≈ 231 µM) | 75 (≈ 115 µM) | FC(F)(F)C(F)(F)C(F)(F)C(F)(F)C(F)(F)C(F)(F)CCn1cc(COc2nc(-c3ccccc3)nc3ccccc23)nn1 | 9 | 11 | 8 | 8 | 11 | 9 |  |  |  |  |  | 
8 | 9.38 (≈ 14.6 µM) | 37.5 (≈ 58.5 µM) | 75 (≈ 117 µM) | 18.8 (≈ 29.2 µM) | 9.38 (≈ 14.6 µM) | FC(F)(F)c1nc(OCc2cn(CCC(F)(F)C(F)(F)C(F)(F)C(F)(F)C(F)(F)C(F)(F)F)nn2)c2ccccc2n1 | 9 | 12 | 8 | 8 | 12 | 9 | 9 | 9 |  |  |  | 
